Laboratory results published in article PMC6600871 (Nature chemical biology, 2019).
pIC50: −log10 of the molar value.

Tests used:
[1] = Caco-2 permeability assay; format: in vitro ADME; conditions: human, Caco-2, pH 7.2
[2] = system: VHL-ElonginC-ElonginB (VCB) complex; test: Isothermal titration calorimetry; format: binding, human; conditions: ITC, VCB ± SMARCA2^BD
[3] = target: SMARCA4 (Homo sapiens, UniProt P51532); test: Protein degradation assay; format: cell-based; conditions: MV-4-11 cells, 1 µM compound
[4] = target: PBRM1 (Homo sapiens, UniProt Q86U86); test: Protein degradation assay, PBRM1 in NCI-H1568 cells; format: cell-based; conditions: read-out: DC50 PBRM1, 18 h
Summary of the method: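 Cells seeded at 20000/well in 24-well plates and held overnight at 37 °C. Test compound added from DMSO stock (DMSO normalised), 18 h at 37 °C. Lysed 30 min on ice in 1% Triton, 350 mM KCl, 10 mM Tris pH 7.4, 10 mM DTT, benzonase, protease/phosphatase inhibitors. Target protein quantified by WES capillary electrophoresis, normalised to GAPDH. Two independent experiments.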

[5] = system: panel of cancer cell lines; test: Proliferation of a panel of cancer cell lines; format: cell-based, human; conditions: all cell lines tested
[6] = system: NCI-H1703 cells; test: Proliferation assay; format: cell-based, human; conditions: SMARCA2/4 null cell line, 7 days
[7] = system: SK-MEL-5 cells; test: Proliferation assay; format: cell-based; conditions: Homo sapiens, SK-MEL-5, 168 h, read-out: anti-proliferative IC50, SK-MEL-5
[8] = target: SMARCA2^BD (Homo sapiens, UniProt P51531); format: binding
[9] = system: proteome of MV-4-11 cells; test: TMT labelling mass spectrometry proteomics in MV-4-11 cells; format: cell-based, human; conditions: 333 nM, 8 h
[10] = target: SMARCA2 (Homo sapiens, UniProt P51531); test: Protein degradation assay; format: cell-based; conditions: MV-4-11 cells, 1 µM compound
[11] = system: SK-MEL-5 cells; test: Real-time apoptosis measurement; format: cell-based, human; conditions: SK-MEL-5, 0.3 µM, comparable to doxorubicin (1 µM)
[12] = system: MV-4-11 cells; test: Proliferation assay; format: cell-based, human; conditions: read-out: anti-proliferative IC50, MV-4-11; cell viability after 7 days

Chain of PBRM1 (Q86U86 whole entry): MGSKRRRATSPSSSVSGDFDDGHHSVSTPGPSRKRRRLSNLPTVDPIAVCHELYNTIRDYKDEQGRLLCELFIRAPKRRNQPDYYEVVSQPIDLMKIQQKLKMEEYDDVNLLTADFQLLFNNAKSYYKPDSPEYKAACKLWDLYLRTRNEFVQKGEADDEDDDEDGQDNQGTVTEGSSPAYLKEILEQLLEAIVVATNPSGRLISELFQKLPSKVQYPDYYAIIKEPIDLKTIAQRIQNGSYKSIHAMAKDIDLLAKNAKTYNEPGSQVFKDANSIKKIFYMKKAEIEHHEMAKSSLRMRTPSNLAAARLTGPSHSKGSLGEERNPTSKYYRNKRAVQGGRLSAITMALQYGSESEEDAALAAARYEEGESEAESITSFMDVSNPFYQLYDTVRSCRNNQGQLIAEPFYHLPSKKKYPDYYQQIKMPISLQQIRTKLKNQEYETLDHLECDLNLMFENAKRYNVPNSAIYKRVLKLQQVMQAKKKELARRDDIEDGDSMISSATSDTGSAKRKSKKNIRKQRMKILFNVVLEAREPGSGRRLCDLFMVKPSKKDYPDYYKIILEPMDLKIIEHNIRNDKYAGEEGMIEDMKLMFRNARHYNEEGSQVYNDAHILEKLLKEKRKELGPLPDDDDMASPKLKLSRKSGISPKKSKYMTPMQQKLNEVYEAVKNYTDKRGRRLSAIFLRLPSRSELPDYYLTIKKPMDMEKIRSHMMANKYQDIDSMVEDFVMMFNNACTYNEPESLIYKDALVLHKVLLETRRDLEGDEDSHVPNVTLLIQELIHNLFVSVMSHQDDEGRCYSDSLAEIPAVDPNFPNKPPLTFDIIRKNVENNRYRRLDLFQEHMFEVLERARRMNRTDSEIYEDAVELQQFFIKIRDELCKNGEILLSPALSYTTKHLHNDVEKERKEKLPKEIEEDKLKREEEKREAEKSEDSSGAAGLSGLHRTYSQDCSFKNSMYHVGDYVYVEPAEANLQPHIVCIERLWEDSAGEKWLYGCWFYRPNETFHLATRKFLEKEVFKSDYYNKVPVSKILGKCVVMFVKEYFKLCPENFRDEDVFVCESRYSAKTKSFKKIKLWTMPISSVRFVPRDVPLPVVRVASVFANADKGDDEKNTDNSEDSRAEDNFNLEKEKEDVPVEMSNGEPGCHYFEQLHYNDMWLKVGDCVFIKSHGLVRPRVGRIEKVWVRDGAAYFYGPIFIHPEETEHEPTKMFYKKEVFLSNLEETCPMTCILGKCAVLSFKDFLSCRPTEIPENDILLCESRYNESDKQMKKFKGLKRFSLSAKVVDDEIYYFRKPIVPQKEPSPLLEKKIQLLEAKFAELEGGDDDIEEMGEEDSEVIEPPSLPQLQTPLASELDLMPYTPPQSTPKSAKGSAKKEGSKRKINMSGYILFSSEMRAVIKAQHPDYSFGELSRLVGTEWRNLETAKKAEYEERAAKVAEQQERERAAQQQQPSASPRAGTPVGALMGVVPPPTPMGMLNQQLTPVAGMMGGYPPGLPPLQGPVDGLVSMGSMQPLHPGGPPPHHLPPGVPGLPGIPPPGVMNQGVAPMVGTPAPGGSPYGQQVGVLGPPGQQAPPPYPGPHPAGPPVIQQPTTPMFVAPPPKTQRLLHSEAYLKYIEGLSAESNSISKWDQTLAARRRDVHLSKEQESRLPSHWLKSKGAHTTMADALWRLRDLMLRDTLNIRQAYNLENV
Chain of SMARCA4 (P51532 whole entry): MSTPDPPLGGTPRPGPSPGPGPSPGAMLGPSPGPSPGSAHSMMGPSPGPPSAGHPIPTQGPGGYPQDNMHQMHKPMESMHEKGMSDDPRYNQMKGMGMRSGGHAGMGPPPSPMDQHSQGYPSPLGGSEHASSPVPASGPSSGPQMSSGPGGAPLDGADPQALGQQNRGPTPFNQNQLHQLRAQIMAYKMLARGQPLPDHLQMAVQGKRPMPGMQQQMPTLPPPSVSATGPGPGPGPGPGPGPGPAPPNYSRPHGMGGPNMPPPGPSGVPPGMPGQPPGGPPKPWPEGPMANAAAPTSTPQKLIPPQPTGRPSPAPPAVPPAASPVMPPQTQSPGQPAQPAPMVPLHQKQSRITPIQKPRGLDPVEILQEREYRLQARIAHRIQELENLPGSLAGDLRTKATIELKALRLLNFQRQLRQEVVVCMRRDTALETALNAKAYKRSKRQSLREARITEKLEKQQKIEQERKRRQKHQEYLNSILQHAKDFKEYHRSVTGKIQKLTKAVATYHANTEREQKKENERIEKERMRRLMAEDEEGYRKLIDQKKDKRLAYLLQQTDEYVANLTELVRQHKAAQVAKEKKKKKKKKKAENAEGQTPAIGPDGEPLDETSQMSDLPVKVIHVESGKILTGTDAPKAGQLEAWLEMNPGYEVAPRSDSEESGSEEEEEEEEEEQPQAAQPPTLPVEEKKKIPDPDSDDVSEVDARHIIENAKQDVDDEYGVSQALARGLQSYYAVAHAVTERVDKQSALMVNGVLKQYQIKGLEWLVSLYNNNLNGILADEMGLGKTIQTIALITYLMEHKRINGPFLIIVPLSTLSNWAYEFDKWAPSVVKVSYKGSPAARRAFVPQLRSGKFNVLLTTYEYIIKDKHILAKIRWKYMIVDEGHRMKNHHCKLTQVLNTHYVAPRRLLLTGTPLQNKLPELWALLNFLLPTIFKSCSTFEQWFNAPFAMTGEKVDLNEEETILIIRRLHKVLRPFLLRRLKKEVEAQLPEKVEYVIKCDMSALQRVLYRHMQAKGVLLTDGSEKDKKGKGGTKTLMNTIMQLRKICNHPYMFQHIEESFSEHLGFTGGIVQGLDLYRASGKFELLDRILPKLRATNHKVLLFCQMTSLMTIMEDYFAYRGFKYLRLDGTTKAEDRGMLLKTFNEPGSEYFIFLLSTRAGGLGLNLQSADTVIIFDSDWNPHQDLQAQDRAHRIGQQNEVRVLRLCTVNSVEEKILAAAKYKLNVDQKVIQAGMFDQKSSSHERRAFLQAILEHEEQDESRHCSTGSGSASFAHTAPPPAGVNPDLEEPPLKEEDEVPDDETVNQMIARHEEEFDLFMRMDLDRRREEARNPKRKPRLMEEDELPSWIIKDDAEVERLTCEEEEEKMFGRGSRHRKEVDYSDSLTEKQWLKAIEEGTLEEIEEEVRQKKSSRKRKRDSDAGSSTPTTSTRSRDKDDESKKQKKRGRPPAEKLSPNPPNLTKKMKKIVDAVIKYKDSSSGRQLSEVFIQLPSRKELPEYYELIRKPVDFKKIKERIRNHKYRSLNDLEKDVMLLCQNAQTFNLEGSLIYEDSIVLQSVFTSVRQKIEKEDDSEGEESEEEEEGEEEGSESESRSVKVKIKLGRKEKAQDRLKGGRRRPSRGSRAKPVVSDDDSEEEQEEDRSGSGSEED

SMILES	Papp B→A at 2 h [1] [nm/s]	cooperativity α (binary KD/ternary KD) [2]	efflux ratio [1]	time to half maximal degradation of SMARCA4 [3] [h]	DC50 [4] [µM]	anti-proliferative effect across cell lines tested [5]	anti-proliferative effect in NCI-H1703 [6]	pIC50 [7]	pIC50 [8]	effect on cellular proteome [9]	time to half maximal degradation of SMARCA2 [10] [h]	caspase activity / apoptosis [11]	pIC50 [12]
Cc1ncsc1-c1ccc(CNC(=O)[C@@H]2C[C@@H](O)CN2C(=O)[C@@H](NC(=O)C2(F)CC2)C(C)(C)C)c(OCCOCCOCCN2CCN(c3cc(-c4ccccc4O)nnc3N)CC2)c1 [PROTAC 1, (2S,4R)-N-(2-(2-(2-(2-(4-(3-amino-6-(2-hydroxyphenyl)pyridazin-4-yl)piperazin-1-yl)ethoxy)ethoxy)ethoxy)-4-(4-methylthiazol-5-yl)benzyl)-1-((S)-2-(1-fluorocyclopropane-1-carboxamido)-3,3-dimethylbutanoyl)-4-hydroxypyrrolidine-2-carboxamide]	207	4.8											
Cc1ncsc1-c1ccc(CNC(=O)[C@@H]2C[C@@H](O)CN2C(=O)[C@@H](NC(=O)C2(F)CC2)C(C)(C)C)c(OCCOc2ccc(CN3CCN(c4cc(-c5ccccc5O)nnc4N)CC3)cc2)c1 [ACBI1, (2S,4R)-N-(2-(2-(4-((4-(3-amino-6-(2-hydroxyphenyl)pyridazin-4-yl)piperazin-1-yl)methyl)phenoxy)ethoxy)-4-(4-methylthiazol-5-yl)benzyl)-1-((S)-2-(1-fluorocyclopropane-1-carboxamido)-3,3-dimethylbutanoyl)-4-hydroxypyrrolidine-2-carboxamide]			1.7	< 2	0.0156	potent anti-proliferative effects	no anti-proliferative effects	7.11	6.11	significant knockdown of SMARCA2, SMARCA4 and PBRM1 with minimal down-regulation of other proteins across the proteome	< 2	increased caspase activity	7.54
Cc1ncsc1-c1ccc(CNC(=O)[C@@H]2C[C@H](O)CN2C(=O)[C@@H](NC(=O)C2(F)CC2)C(C)(C)C)c(OCCOc2ccc(CN3CCN(c4cc(-c5ccccc5O)nnc4N)CC3)cc2)c1 [cis-ACBI1, (2S,4S)-N-(2-(2-(4-((4-(3-amino-6-(2-hydroxyphenyl)pyridazin-4-yl)piperazin-1-yl)methyl)phenoxy)ethoxy)-4-(4-methylthiazol-5-yl)benzyl)-1-((S)-2-(1-fluorocyclopropane-1-carboxamido)-3,3-dimethylbutanoyl)-4-hydroxypyrrolidine-2-carboxamide]							no anti-proliferative effects	< 5.00					
